Laboratory results taken from ChEMBL document CHEMBL1122395, “Tetracyclic chromophoric analogues of actinomycin D: synthesis, structure elucidation and interconvertibility from one form to another, antitumor activity, and structure-activity relationships” (1983).
Values after ≈ are worked out from the molar mass of the structure shown. Starred links: 1 amine or outer side, 2 acyl side, 3 side chain; linkers in the order of their positions; H or OH if unused. Positions of bridges follow the written chain, without caps; N, C: chain ends. Non-standard residues stand in square brackets, D forms with d. Residues, ends and D or L forms follow the SMILES beside them. Chains are numbered I, II in the order given. Actinocin(1to9) = Cc1c2oc3c(C)ccc(C(=O)[*:2])c3nc-2c(C(=O)[*:1])c(N)c1=O; NMeV = CN[C@H](C(=O)O)C(C)C; Sar = CNCC(=O)O

Assays:
[1] = tested on: Nucleic Acid; assay: (§1) Melting temperature of DNA-drug complex minus melting temperature of purified calf-thymus DNA; type: functional; settings: Bos taurus
[2] = tested on: Nucleic Acid; assay: as §1; type: functional; settings: Bos taurus; remark: listed apart in the source
Method in brief: (§2)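 Calf-thymus DNA, purified. ΔTm is the Tm of the DNA-drug complex minus the Tm of DNA alone. Medium was 0.01 M phosphate buffer, pH 7.0, with EDTA.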

[3] = tested on: P388; assay: Median survival time observed in P-388 cells infected male CDF1 hybrid mice after intraperitoneal administration at 600 ug/kg optimal dose; type: functional, Mus musculus
Method in brief: (§3)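 Male CDF1 mice, seven per group, given 10^6 P388 cells ip on day 0. Drugs were given ip in 10% Me2SO-saline on days 1, 5 and 9, with solutions kept at 0-4 °C, protected from light and checked for homogeneity by HPLC. A range of doses was run and the optimal nontoxic dose reported. Read-outs were median survival time, percent increase in life span, and cures (over-60-day survivors, average of two experiments).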

[4] = tested on: CCRF-CEM; assay: Growth inhibitory activity against human lymphoblastic leukemia cells(CCRF-CEM); type: functional; settings: read-out: ID50 (the source's name)
Method in brief: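 Log-phase human lymphoblastic leukemia CCRF-CEM cells grown in suspension culture. Compounds dissolved in Me2SO, final growth medium contained 5% Me2SO. Test solutions kept at 0-4 °C, protected from light, homogeneity checked by HPLC before testing. ID50 reported in ng/mL.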

[5] = tested on: P388; assay: Percent increase in life span observed in P-388 cells infected male CDF1 hybrid mice after intraperitoneal administration at 600 ug/kg optimal dose; type: functional, Mus musculus; method in brief: as §3
[6] = species on record: Mus musculus; assay: Male CDF1 hybrid treated mice out of seven which survived over 60 days after the treatment.; type: functional; method in brief: as §3
[7] = tested on: P388; assay: Percent increase in life span observed in P-388 cells infected male CDF1 hybrid mice after intraperitoneal administration at 900 ug/kg optimal dose; type: functional, Mus musculus; method in brief: as §3
[8] = tested on: P388; assay: Median survival time observed in P-388 cells infected male CDF1 hybrid mice after intraperitoneal administration at 900 ug/kg optimal dose; type: functional, Mus musculus; method in brief: as §3
[9] = tested on: P388; assay: Median survival time observed in P-388 cells infected male CDF1 hybrid mice after intraperitoneal administration at 1800 ug/kg optimal dose; type: functional, Mus musculus; method in brief: as §3
[10] = tested on: P388; assay: Percent increase in life span observed in P-388 cells infected male CDF1 hybrid mice after intraperitoneal administration at 1800 ug/kg optimal dose; type: functional, Mus musculus; method in brief: as §3
[11] = tested on: P388; assay: Median survival time observed in P-388 cells infected male CDF1 hybrid mice after intraperitoneal administration at 1200 ug/kg optimal dose; type: functional, Mus musculus; method in brief: as §3
[12] = tested on: P388; assay: Percent increase in life span observed in P-388 cells infected male CDF1 hybrid mice after intraperitoneal administration at 1200 ug/kg optimal dose; type: functional, Mus musculus; method in brief: as §3
[13] = species on record: Bos taurus; assay: as §1; type: functional; method in brief: as §2
[14] = tested on: P388; assay: Median survival time observed in P-388 cells infected male CDF1 hybrid mice after intraperitoneal administration at 125 ug/kg optimal dose; type: functional, Mus musculus; method in brief: as §3
[15] = tested on: P388; assay: Percent increase in life span observed in P-388 cells infected male CDF1 hybrid mice after intraperitoneal administration at 125 ug/kg optimal dose; type: functional, Mus musculus; method in brief: as §3

Q: `Cc1c2oc3c(C)c(O)c(N)c(C(=O)N[C@H]4C(=O)N[C@@H](C(C)C)C(=O)N5CCC[C@H]5C(=O)N(C)CC(=O)N(C)[C@H](C(C)C)C(=O)O[C@H]4C)c3nc-2c(C(=O)N[C@@H]2C(=O)N[C@H](C(C)C)C(=O)N3CCC[C@@H]3C(=O)N(C)CC(=O)N(C)[C@@H](C(C)C)C(=O)O[C@@H]2C)cc1=O` was tested. Which ΔTm [1] did it give?
A: The ΔTm was 6.7 °C.

Q: `Cc1nc2c(C(=O)N[C@H]3C(=O)N[C@H](C(C)C)C(=O)N4CCC[C@H]4C(=O)N(C)CC(=O)N(C)[C@@H](C(C)C)C(=O)O[C@H]3C)c3c(c(C)c2o1)Oc1c(C)ccc(C(=O)N[C@@H]2C(=O)N[C@H](C(C)C)C(=O)N4CCC[C@H]4C(=O)N(C)CC(=O)N(C)[C@@H](C(C)C)C(=O)O[C@@H]2C)c1N3` was tested. Which ΔTm [2] did it give?
A: The ΔTm was 0 °C.

Q: Which results are given for `Cc1ccc(C(=O)N[C@@H]2C(=O)N[C@H](C(C)C)C(=O)N3CCC[C@H]3C(=O)N(C)CC(=O)N(C)[C@@H](C(C)C)C(=O)O[C@@H]2C)c2c1Oc1c(c(C(=O)N[C@@H]3C(=O)N[C@H](C(C)C)C(=O)N4CCC[C@H]4C(=O)N(C)CC(=O)N(C)[C@@H](C(C)C)C(=O)O[C@@H]3C)c3nc(-c4cccc(Cl)c4)c(=O)oc3c1C)N2`?
A: MST [3]: 29 days; IC50 [4]: 1.6 µg/mL (≈ 1.14 µM); ILS [5]: 164%; Cures [6]: 0

Q: Which results are given for `Cc1ccc(C(=O)N[C@@H]2C(=O)N[C@H](C(C)C)C(=O)N3CCC[C@H]3C(=O)N(C)CC(=O)N(C)[C@@H](C(C)C)C(=O)O[C@@H]2C)c2c1Oc1c(c(C(=O)N[C@@H]3C(=O)N[C@H](C(C)C)C(=O)N4CCC[C@H]4C(=O)N(C)CC(=O)N(C)[C@@H](C(C)C)C(=O)O[C@@H]3C)c3nc(-c4ccccc4)oc3c1C)N2`?
A: ILS [7]: 109%; MST [8]: 23 days; IC50 [4]: 9 µg/mL (≈ 6.7 µM); Cures [6]: 0

Q: What does the source list for `Cc1ccc(C(=O)N[C@@H]2C(=O)N[C@H](C(C)C)C(=O)N3CCC[C@H]3C(=O)N(C)CC(=O)N(C)[C@@H](C(C)C)C(=O)O[C@@H]2C)c2c1Oc1c(c(C(=O)N[C@@H]3C(=O)N[C@H](C(C)C)C(=O)N4CCC[C@H]4C(=O)N(C)CC(=O)N(C)[C@@H](C(C)C)C(=O)O[C@@H]3C)c3nc(-c4c(F)c(F)c(F)c(F)c4F)c(=O)oc3c1C)N2`?
A: IC50 [4]: 0.64 µg/mL (≈ 0.438 µM); MST [9]: 31.5 days; ILS [10]: 186%; Cures [6]: 1

Q: With `Cc1nc2c(C(=O)N[C@@H]3C(=O)N[C@H](C(C)C)C(=O)N4CCC[C@H]4C(=O)N(C)CC(=O)N(C)[C@@H](C(C)C)C(=O)O[C@@H]3C)c3c(c(C)c2o1)Oc1c(C)ccc(C(=O)N[C@@H]2C(=O)N[C@H](C(C)C)C(=O)N4CCC[C@H]4C(=O)N(C)CC(=O)N(C)[C@@H](C(C)C)C(=O)O[C@@H]2C)c1N3` as the compound, how does the IC50 [4] read?
A: The IC50 was 2.9 µg/mL (≈ 2.26 µM).

Q: What about the MST [11] of the same compound?
A: The MST was 21 days.

Q: And the Cures [6]?
A: The Cures was 0.

Q: And the ILS [12]?
A: The ILS was 91%.

Q: Which IC50 [4] does the source give for `Cc1c2oc3c(C)ccc(C(=O)N[C@@H]4C(=O)N[C@H](C(C)C)C(=O)N5CCC[C@H]5C(=O)N(C)CC(=O)N(C)[C@@H](C(C)C)C(=O)O[C@@H]4C)c3nc-2c(C(=O)N[C@@H]2C(=O)N[C@H](C(C)C)C(=O)N3CCC[C@H]3C(=O)N(C)CC(=O)N(C)[C@@H](C(C)C)C(=O)O[C@@H]2C)c(N)c1=O` [DACTINOMYCIN] (I: T[dV]P[Sar][NMeV] / II: T[dV]P[Sar][NMeV]; ester I:1-I:C, II:1-II:C; linker I:N-II:N via Actinocin(1to9)) here?
A: Its IC50 is 0.04 µg/mL (≈ 0.0319 µM).

Q: And the ΔTm [13]?
A: Its ΔTm is 7.1 °C.

Q: What about the MST [14] of the same compound?
A: The MST was 26 days.

Q: What about the Cures [6] of the same compound?
A: Its Cures is 1.

Q: And the ILS [15]?
A: The ILS was 136%.

Q: Which results are given for `Cc1c2oc3c(C)c4oc(-c5c(F)c(F)c(F)c(F)c5F)nc4c(C(=O)N[C@@H]4C(=O)N[C@H](C(C)C)C(=O)N5CCC[C@H]5C(=O)N(C)CC(=O)N(C)[C@@H](C(C)C)C(=O)O[C@@H]4C)c3nc-2c(C(=O)N[C@@H]2C(=O)N[C@H](C(C)C)C(=O)N3CCC[C@H]3C(=O)N(C)CC(=O)N(C)[C@@H](C(C)C)C(=O)O[C@@H]2C)cc1=O`?
A: ILS [7]: 172%; MST [8]: 3 days; IC50 [4]: 0.63 µg/mL (≈ 0.435 µM); Cures [6]: 1

Q: With `Cc1ccc(C(=O)N[C@@H]2C(=O)N[C@H](C(C)C)C(=O)N3CCC[C@H]3C(=O)N(C)CC(=O)N(C)[C@@H](C(C)C)C(=O)O[C@@H]2C)c2c1Oc1c(c(C(=O)N[C@@H]3C(=O)N[C@H](C(C)C)C(=O)N4CCC[C@H]4C(=O)N(C)CC(=O)N(C)[C@@H](C(C)C)C(=O)O[C@@H]3C)c3nc(-c4ccc(Cl)cc4)c(=O)oc3c1C)N2` as the compound, how does the MST [3] read?
A: The MST was 29 days.

Q: And the IC50 [4]?
A: Its IC50 is 1.6 µg/mL (≈ 1.14 µM).

Q: And the ILS [5]?
A: Its ILS is 164%.

Q: What about the Cures [6] of the same compound?
A: Its Cures is 0.
